Published values from different studies.
Protocols differ between the studies behind these lines.
Target: Epithelial discoidin domain-containing receptor 1 (DDR1, Homo sapiens, UniProt Q08345)

COc1cnc(Nc2cccc(S(N)(=O)=O)c2)nc1N1CCN(c2ccccc2)CC1  remaining binding (binding, competition with immobilised ligand; 1 µM): 93%
COc1ncc2cc3ccccc3nc2c1C#N  remaining binding (cell-free assay, competition with immobilised ligand; 5 µM): 85%
O=C(O)c1cc(-c2ccc(C3CCNCC3)cc2)c2ccc(-c3ccc(C(F)(F)F)cc3)cc2c1  remaining binding (cell-free assay, competition with immobilised ligand; 1 µM): 100%
C[C@@H](c1ccc(-n2cnc3c(N)ncnc32)cc1)N1CCc2nn(C)c(Cc3ccccc3)c2C1=O  remaining binding (binding, competition with immobilised ligand; 0.1 µM): 8.9%
Cc1cnn2ncc(-c3ccnc(N(C)C)n3)c2c1  remaining binding (binding; 1 µM): 100%
CNC(=O)c1ccc(Nc2ncc(C(F)(F)F)c(NCc3nccnc3N(C)S(C)(=O)=O)n2)cc1  remaining binding (cell-free assay, competition with immobilised ligand; 0.1 µM): 100%
CC1CCCN1c1nccc(-c2cnn3ncccc23)n1 (stereo not drawn)  remaining binding (binding; 1 µM): 94%
O=c1nc(-c2ccccn2)sc2ccccc12  remaining binding (cell-free assay, competition with immobilised ligand; 1 µM): 85%
O=C(NCCCN1CCOCC1)c1ccc(Nc2ncc(Cl)c(-c3ccc(Cl)s3)n2)cc1  remaining binding (binding, competition with immobilised ligand; 1 µM): 84%
c1cnn2ncc(-c3ccnc(N4CCC45COC5)n3)c2c1  remaining binding (binding; 1 µM): 82%
CC(C)(O)c1cncc(-c2nc3ccc(F)cc3n2C2CC2)c1  remaining binding (cell-free assay, competition with immobilised ligand; 1 µM): 100%
O=C(NCCCN1CCOCC1)c1ccc(Nc2nccc(-c3cc4ccccc4s3)n2)cc1  remaining binding (binding, competition with immobilised ligand; 1 µM): 20%
CS(=O)(=O)N1CCCC(NC(=O)[C@H](CCC2CCCCC2)NC(=O)c2ccc(CNc3ncnc4c3nnn4-c3ccccc3)cc2)C1 (stereo partly drawn)  remaining binding (cell-free assay, competition with immobilised ligand; 0.1 µM): 89%
N[C@@H]1CCN(c2nccc(-c3cnn4ncccc34)n2)C1  remaining binding (binding; 1 µM): 100%
O=C(NCC1CCOCC1)c1n[nH]cc1NC(=O)c1c(F)cccc1F  remaining binding (binding, competition with immobilised ligand; 1 µM): 100%
F[C@@H]1CCN(c2nccc(-c3cnn4ncccc34)n2)C1  remaining binding (binding; 1 µM): 83%
Cc1cnc(Nc2ccc(C(=O)N3CCC(N4CCCC4)CC3)cc2)nc1-c1cc2ccccc2s1  remaining binding (binding, competition with immobilised ligand; 1 µM): 0.1%
C=CC(=O)N1CCC(C(=O)NCC(=O)N2CCN(c3nc(-c4cnc(N)nc4C(F)F)nc(N4CCOCC4)n3)CC2)CC1  remaining binding (binding, competition with immobilised ligand; 1 µM): 100%
FC(F)(F)c1ccc2c(c1)nc(-c1cccnc1)n2C1CC1  remaining binding (cell-free assay, competition with immobilised ligand; 1 µM): 100%
CN(CCCC(F)(F)F)c1nccc(-c2cnn3ncccc23)n1  remaining binding (binding; 1 µM): 100%
FC(F)(F)Oc1cccc(-c2cnc3ccc(-c4ccncc4)nn23)c1  remaining binding (cell-free assay, competition with immobilised ligand; 5 µM): 48%
